Assay results from ChEMBL document CHEMBL1938316, “Synthesis and anti-HCV activity evaluation of anilinoquinoline derivatives” (Bioorg Med Chem Lett, 2012).
Active and inactive are the calls of the source. No cut-off for these calls is given here.

Columns and labels:
Hepatitis C virus [1] = test: Antiviral activity against HCV infected in human Ava5 cells assessed as reduction in HCV RNA level after 3 days by qRT-PCR analysis; assay type: functional, organism-based, Hepacivirus hominis; conditions: for EC50: Ava5, 72 h
Method in brief: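 Ava5 cells (Huh7 harbouring HCV subgenomic replicon) exposed to compounds at 0.5–150 µM for 3 days. Total cellular RNA quantified by RT-qPCR with HCV-specific primers, normalised to GAPDH mRNA. EC50 is the concentration lowering HCV RNA by 50% versus 0.1% DMSO mock, from non-linear regression. Means of triplicate experiments.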

[2] = Selectivity index, ratio of CC50 for human Ava5 cells to IC50 for HCV replication; assay type: functional
Method in brief: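 CC50 from MTS viability in Ava5 cells, run in parallel with replicon treatment (0.5–150 µM, 3 days, versus 0.1% DMSO mock). EC50 is 50% reduction in HCV RNA by RT-qPCR. Index calculated as CC50/EC50.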

Hepatitis C virus [3] = test: Antiviral activity against HCV infected in human Ava5 cells assessed as inhibition of NS5B protein expression after 4 days by Western blot analysis; assay type: functional, organism-based; conditions: Hepacivirus hominis
Method in brief: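 Ava5 cells (Huh7 carrying HCV subgenomic replicon) incubated 4 days with compound at 2.5–15 µM; 0.1% DMSO as mock. Cell lysates analysed by western blot with anti-NS5B antibody, GAPDH as loading control.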

Huh-7 = test: Inhibition of HCV NS3/4A protease expressed in human Huh7 cells coexpressing EGFP at 15 uM after 3 days by secretory alkaline phosphatase reporter gene assay; assay type: cell-based; conditions: Hepacivirus hominis
Method in brief: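 Huh-7 cells transfected 6 h with 0.5 µg pEG(Δ4AB)SEAP-NS3/4A reporter plasmid, then treated with compound at 5, 10, 12.5 and 15 µM. Controls: 10 nM BILN 2061 (positive) and 0.1% DMSO (mock). SEAP activity in culture medium read after 3 days, expressed as % reduction versus mock. Triplicates, mean ± SD.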

Hepatitis C virus [4] = test: Antiviral activity against HCV infected in human Ava5 cells assessed as reduction in HCV RNA level at 15 uM after 3 days by qRT-PCR analysis relative to control; assay type: functional, Hepacivirus hominis; set-up: scale not given: the % may be the effect or the level left
Method in brief: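 HCV replicon Ava5 cells treated 3 days at 2.5–15 µM. HCV RNA measured by RT-qPCR, normalised to GAPDH mRNA, relative to 0.1% DMSO mock. Triplicate experiments, mean ± SD.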

Hepacivirus hominis = test: Inhibition of HCV NS5B polymerase activity by luciferase reporter gene assay
[5] = tested on: Internal ribosome entry site (IRES); test: Inhibition of HCV IRES-mediated translation by secretory alkaline phosphatase reporter gene assay; assay type: nucleic-acid assay; conditions: Hepacivirus hominis

Row | SMILES | EC50 (Hepatitis C virus [1]) [µM] | Ratio CC50/EC50 [2] | also measured
1 | Cc1cccc(C)c1Nc1ccc2ccccc2n1 | 40 | 1 | 
2 | O=[N+]([O-])c1cccc(Nc2ccc3ccccc3n2)c1 | 7 | 10 | inhibition (Hepatitis C virus [3]): Dose-dependent effect; inhibition (Huh-7): 40%; Activity (Hepatitis C virus [4]): 80%; inhibition (Hepacivirus hominis): inactive; inhibition [5]: inactive; Activity (Hepatitis C virus [1]; Hepacivirus hominis): Dose-dependent effect
3 | COc1ccc(Nc2ccc3ccccc3n2)cc1 | 43 | 1 | 
4 | Clc1cc(Br)ccc1Nc1ccc2ccccc2n1 | 45 | 1 | 
5 | Cc1ccc(Nc2ccc3ccccc3n2)c(C)c1 | 35 | 1 | 
6 | c1ccc(COc2cccc(Nc3ccc4ccccc4n3)c2)cc1 | 15.1 | 3.1 | 
7 | COc1cc(Nc2ccc3ccccc3n2)cc(OC)c1 | 33 | 1 | 
8 | Cc1ccc(Nc2ccc3ccccc3n2)cc1 | 43 | 1 | 
9 | O=[N+]([O-])c1ccc(Nc2ccc3ccccc3n2)cc1 | 20 | 2.4 | 
10 | N#Cc1ccc(Nc2ccc3ccccc3n2)cc1 | 14.3 | 3.5 | 
11 | COc1cc(Nc2ccc3ccccc3n2)cc(OC)c1OC | 25 | 3 | 
12 | Clc1ccc(Nc2ccc3ccccc3n2)cc1 | 53 | 1.1 | 
13 | O=[N+]([O-])c1cc(Nc2ccc3ccccc3n2)ccc1O | 21.7 | 3.8 | 
14 | CCOC(=O)c1ccc(Nc2ccc3ccccc3n2)cc1 | 50 | 2.9 | 
15 | c1ccc(Nc2ccc3ccccc3n2)cc1 | 23 | 1.96 | 
16 | Cc1cc(C)cc(Nc2ccc3ccccc3n2)c1 | 31 | 1 | 
17 | Brc1ccccc1Nc1ccc2ccccc2n1 | 60 | 1 | 
18 | Cc1cc(Cl)ccc1Nc1ccc2ccccc2n1 | 12.5 | 3.4 | 
